Measurements from publication PMC7299768 (Journal of controlled release : official journal of the …, 2020).

Legend:
[1] = Pharmacokinetics and tissue bio-distribution after single oral administration; type: in vivo, C57BL/6J mice; conditions: for Level in most of the blood samples: after oral free-6-S or 6-S-NL 5 mg/kg
Outline: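 Single oral gavage of 5 mg/kg to fasted (4 h) female C57BL/6J mice, as free test compound in 0.5% CMC-Na/PBS or as lipid nanoparticles in PBS. Sparse sampling, 3 mice/time point: blood (K₂EDTA) 5 min–8 h; stomach, small intestine, colon, liver and kidney 15 min–8 h. Acetonitrile precipitation, LC-MS/MS (MRM) of parent and metabolites. Cmax and Tmax observed; T1/2 = ln2/k.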

[2] = cited from earlier work
Drug loading efficiency = type: physicochemical; conditions: (encapsulated drug/total drug) x100%; natural lipid NPs
Outline: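 Loading into natural-lipid nanoparticles measured by dialysis in 10 K MWCO mini devices pre-equilibrated with release medium (3% MeOH, 0.1% Polysorbate 80 in PBS, pH 7.4). Entrapped drug is apical minus basal concentration; free drug is basal concentration. Quantified by HPLC-UV (C18 column, 282 nm). Efficiency = encapsulated/total drug ×100%, from three batches.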

inflamed Raw 264.7 cells = experiment: In vitro anti-inflammation assay; type: cell-based; conditions: 1.0 μg/mL; for IL-1β gene expression / IL-6 gene expression / IL-10 gene expression / TNF-α gene expression: LPS-inflamed Raw 264.7 cells, RT-PCR; for Anti-inflammatory activities compared with 6-shogaol: inflamed Raw 264.7 cells
wounded Caco-2 BBE cells = experiment: In vitro wound-healing assay; type: cell-based; conditions: 0.6 mL of 1.0 μg/mL solution; ECIS
Outline: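 Caco-2 BBE cells were grown on ECIS 8W1E electrode plates in humidified 5% CO₂. At confluence, medium with or without test compound (1.0 μg/mL) or control formulation was added. Monolayers were wounded by a 30 s pulse (40 kHz, 4.5 V), and recovery was followed as impedance, with resistance measured at 500 Hz and 1 V.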

[3] = oral 5 mg/kg, compared to the 6-S-NL group

Tmax of 6-shogaol in the colon ([1]; oral 5 mg/kg) | M13 concentrations in the small intestine, comparison ([1]; oral 5 mg/kg, compared to 6-S-NL) | AUC values of M2 and M13 in liver and kidney tissues, comparison [1, 3] | Exposure (AUC) of 6-shogaol in stomach and small intestine tissues, comparison [1, 3] | Drug loading efficiency (Drug loading efficiency) | Level in most of the blood samples [1] | Healing of wounded Caco-2 epithelial monolayers compared with 6-shogaol (wounded Caco-2 BBE cells) | Compound | Effective 6-shogaol concentration in vitro [2] | IL-1β gene expression (inflamed Raw 264.7 cells) | IL-6 gene expression (inflamed Raw 264.7 cells) | IL-10 gene expression (inflamed Raw 264.7 cells) | TNF-α gene expression (inflamed Raw 264.7 cells) | Anti-inflammatory activities compared with 6-shogaol (inflamed Raw 264.7 cells)
1.5 h | higher | higher | significantly higher | 89.1 ± 2.6% | – | – | CCCCC/C=C/C(=O)CCc1ccc(O)c(OC)c1 [6-shogaol] | about 1 μg/mL | – | – | – | – | –
– | – | – | – | 91.3 ± 3.1% | below the LLOQ | healed significantly faster | CCCCCC(CC(=O)CCc1ccc(O)c(OC)c1)SC[C@H](N)C(=O)O (stereo partly shown) [M2] | – | down-regulate | down-regulate | up-regulate | down-regulate | higher
– | – | – | – | 83.3 ± 1.9% | below the LLOQ | healed significantly faster | CCCCCC(CC(=O)CCc1ccc(O)c(OC)c1)SC[C@H](NC(=O)CC[C@H](N)C(=O)O)C(=O)NCC(=O)O (stereo partly shown) [M13] | – | down-regulate | down-regulate | up-regulate | down-regulate | higher
